Measurements published in ChEMBL document CHEMBL3865830, “Multifunctional diamine AGE/ALE inhibitors with potential therapeutical properties against Alzheimer's disease” (Eur J Med Chem, 2016).

Key:
[1] = Antioxidant activity assessed as inhibition of AAPH-induced peroxyl radical generation measured as trolox equivalent at 10 uM preincubated for 30 mins followed by AAPH addition measured evey 60 secs for 60 cycles by ORAC-FL assay; type: functional; settings: in the assay text read “90 secs” for “60 secs”
Procedure, shortened: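 Fluorescein (12 nM) preincubated with compound (1-20 µM) or Trolox standard (1-50 µM) in D-PBS, at least 30 min at 37 °C. Reaction started with AAPH (30 mM). Fluorescence (ex 485/em 520 nm) read every 90 s for 60 cycles. Net AUC is converted to Trolox equivalents via the Trolox calibration line. Values are reported at 10 µM, from at least three independent experiments in triplicate.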

[2] = Reactive carbonyl species trapping activity of compound assessed as MGO adduct formation at 10 mM preincubated for 24 hrs with MGO measured after 24 hrs by LCMS analysis; type: physicochemical; settings: 10000 µM
[3] = Reactive carbonyl species trapping activity of compound assessed as MGO adduct formation at 10 mM preincubated for 24 hrs with MGO measured after 15 mins by LCMS analysis; type: physicochemical; settings: 0.25 h, 10000 µM
[4] = Reactive carbonyl species trapping activity of compound assessed as MDA adduct formation at 10 mM preincubated for 24 hrs with MDA measured after 1 hr by LCMS analysis; type: physicochemical; settings: 10000 µM
[5] = Metal chelating activity of compound assessed as compound-Cu2+ complex formation at 200 uM after 10 mins in presence of CuSO4.5H2O by complexometric indicator murexide based UV-Vis spectrophotometric analysis; type: physicochemical
Procedure, shortened: (§1)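 Compound (0.02-2 mM) incubated with CuSO4 (120 µM) for 10 min at rt, in 10 mM hexamine/HCl with 10 mM KCl (pH 5.0), or in buffer/MeOH 75:25 for poorly soluble compounds. Murexide added, 1 min more. The A485/A520 ratio gives free Cu2+ from a CuSO4 calibration curve (0-125 µM). % chelation is taken by difference from the no-compound control; triplicates.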

Rattus norvegicus = organism: Rattus norvegicus; assay: Cytotoxicity against rat […] PC12 cells assessed as reduction in cell viability at 10 to 100 uM after 24 hrs by WST8-based CCK8 assay; type: toxicity; settings: pc-12, 24 h
Procedure, shortened: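 PC12 Adh cells (rat pheochromocytoma-derived) grown in F-12K with 2.5% FBS, 15% horse serum and pen/strep at 37 °C, 5% CO2. Seeded at 5×10^3 cells/well; treated at 80% confluency with 10 or 100 µM for 24 h. 10% DMSO served as positive cytotoxicity control. CCK-8 added for 1 h at 37 °C, absorbance read at 450 nm. Viability given as % of untreated cells; at least three experiments in triplicate.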

[6] = Reactive carbonyl species trapping activity of compound assessed as MGO adduct formation at 10 mM preincubated for 24 hrs with MGO measured after 0.25 hrs by LCMS analysis; type: physicochemical; settings: 10000 µM
[7] = Reactive carbonyl species trapping activity of compound assessed as MGO adduct formation at 10 mM preincubated for 24 hrs with MGO measured after 0.5 hrs by LCMS analysis; type: physicochemical; settings: 10000 µM
[8] = Reactive carbonyl species trapping activity of compound assessed as MGO adduct formation at 10 mM preincubated for 24 hrs with MGO measured after 1 hr by LCMS analysis; type: physicochemical; settings: 10000 µM
[9] = Reactive carbonyl species trapping activity of compound assessed as MGO adduct formation at 10 mM preincubated for 24 hrs with MGO measured after 5 hrs by LCMS analysis; type: physicochemical; settings: 10000 µM
[10] = Reactive carbonyl species trapping activity of compound assessed as MDA adduct formation at 10 mM preincubated for 24 hrs with MDA measured after 0.25 hrs by LCMS analysis; type: physicochemical; settings: 10000 µM
[11] = Reactive carbonyl species trapping activity of compound assessed as MDA adduct formation at 10 mM preincubated for 24 hrs with MDA measured after 0.5 hrs by LCMS analysis; type: physicochemical; settings: 10000 µM
[12] = Reactive carbonyl species trapping activity of compound assessed as MDA adduct formation at 10 mM preincubated for 24 hrs with MDA measured after 5 hrs by LCMS analysis; type: physicochemical; settings: 10000 µM
[13] = Reactive carbonyl species trapping activity of compound assessed as MDA adduct formation at 10 mM preincubated for 24 hrs with MDA measured after 24 hrs by LCMS analysis; type: physicochemical; settings: 10000 µM
[14] = Metal chelating activity of compound assessed as compound-Cu2+ complex formation at 0.02 mM after 10 mins in presence of CuSO4.5H2O by complexometric indicator murexide based UV-Vis spectrophotometric analysis; type: physicochemical; settings: 20 µM; procedure, shortened: as §1
[15] = Metal chelating activity of compound assessed as compound-Cu2+ complex formation at 0.05 mM after 10 mins in presence of CuSO4.5H2O by complexometric indicator murexide based UV-Vis spectrophotometric analysis; type: physicochemical; settings: 50 µM; procedure, shortened: as §1
[16] = Metal chelating activity of compound assessed as compound-Cu2+ complex formation at 0.08 mM after 10 mins in presence of CuSO4.5H2O by complexometric indicator murexide based UV-Vis spectrophotometric analysis; type: physicochemical; settings: 80 µM; procedure, shortened: as §1
[17] = Metal chelating activity of compound assessed as compound-Cu2+ complex formation at 0.1 mM after 10 mins in presence of CuSO4.5H2O by complexometric indicator murexide based UV-Vis spectrophotometric analysis; type: physicochemical; settings: 100 µM; procedure, shortened: as §1
[18] = Metal chelating activity of compound assessed as compound-Cu2+ complex formation at 0.5 mM after 10 mins in presence of CuSO4.5H2O by complexometric indicator murexide based UV-Vis spectrophotometric analysis; type: physicochemical; settings: 500 µM; procedure, shortened: as §1
[19] = Metal chelating activity of compound assessed as compound-Cu2+ complex formation at 1 mM after 10 mins in presence of CuSO4.5H2O by complexometric indicator murexide based UV-Vis spectrophotometric analysis; type: physicochemical; settings: 1000 µM; procedure, shortened: as §1
[20] = Metal chelating activity of compound assessed as compound-Cu2+ complex formation at 2 mM after 10 mins in presence of CuSO4.5H2O by complexometric indicator murexide based UV-Vis spectrophotometric analysis; type: physicochemical; settings: 2000 µM; procedure, shortened: as §1

Activity [2] [%] | Activity [3] [%] | Activity [4] [%] | Activity [5] [%] | Activity [6] [%] | Activity [7] [%] | Activity [8] [%] | Activity [9] [%] | Activity [10] [%] | Activity [12] [%] | Activity [13] [%] | Activity [14] [%] | Activity [15] [%] | Activity [16] [%] | Activity [17] [%] | Activity [18] [%] | Activity [19] [%] | Activity [20] [%] | SMILES | Activity (umolequiv/umol) [1] | Activity (Rattus norvegicus) | other results
 |  |  |  |  |  |  |  |  |  |  |  |  |  |  |  |  |  | Cc1c(C)c2c(c(C)c1O)CCC(C)(C(=O)O)O2 (centres undefined) | 1 |  | 
100 | 99 | 88 | 74.7 | 99 | 99 | 99 | 99 | 86 | 89 | 92 | 21.31 | 38.95 | 48.35 | 52.98 | 91.66 | 96 | 97.73 | Cc1c(O)c(=O)ccn1CCC(=O)NCCCCC(N)CN.Cl.Cl (centres undefined) | 1.24 | Non-Toxic | Activity [11]: 88%
 |  |  | 100 |  |  |  |  |  |  |  | 18.81 | 44.49 | 64.61 | 69.82 | 100 | 100 | 100 | NCCN [ETHYLENEDIAMINE] |  |  | 
 |  |  | 54.61 |  |  |  |  |  |  |  | 11.08 | 19.87 | 30.19 | 34.48 | 76.54 | 89.96 | 94.72 | CC(C)(C)OC(=O)NCC(CCCCNC(=O)CCn1cccc(O)c1=O)NC(=O)OC(C)(C)C.Cl.Cl (centres undefined) |  |  | 
100 | 59 |  | 27.68 | 59 |  | 70 | 93 | 62 | 77 | 62 | 3.22 | 10.28 | 14.87 | 16.55 | 43.56 | 53.27 | 62.53 | CCCCN1CCN(C(=O)C(N)CN)CC1.Cl.Cl (centres undefined) |  |  | Activity [11]: 65%
82 |  | 100 | 23.6 |  | 33 | 37 | 51 | 100 | 100 | 100 | 3.25 | 7.07 | 10.65 | 13.97 | 40.27 | 51.61 | 62.15 | Cl.Cl.NCC(N)C(=O)N1CCNCC1 (centres undefined) | 0 | Non-Toxic | Activity [11]: 100%
 |  |  | 33.91 |  |  |  |  |  |  |  | 6.59 | 12.05 | 19.27 | 21.41 | 51.43 | 61.48 | 67.84 | Cl.Cl.NCC(N)CCCCNC(=O)CCn1cccc(OCc2ccccc2)c1=O (centres undefined) |  |  | 
100 | 100 | 17 |  | 100 | 100 | 100 | 100 | 17 | 24 | 100 | 5.39 | 7.96 | 12.17 | 15.88 | 42.89 | 52.15 | 59.06 | COc1cc(/C=C/C(=O)NCCCCC(N)CN)ccc1O.Cl.Cl (centres undefined) | 1.5 | Non-Toxic | Activity [11]: 17%
99 | 99 | 87 | 50.25 | 99 | 97 | 99 | 99 | 75 | 92 | 91 | 10.33 | 18.5 | 27.53 | 30.74 | 68.5 | 75.14 | 78.98 | Cl.Cl.NCC(N)CC(=O)N1CCN(C(=O)CCn2cccc(O)c2=O)CC1 (centres undefined) | 0.58 | Toxic | 
100 | 98 | 69 | 62.77 | 98 | 96 |  | 99 | 65 | 73 | 95 | 12.05 | 24.51 | 34.87 | 41.17 | 81.17 | 85.56 | 87.04 | Cl.Cl.NCC(N)CCCCNC(=O)CCn1cccc(O)c1=O (centres undefined) | 1.21 | Non-Toxic | 
 |  |  | 45.61 |  |  |  |  |  |  |  | 3.3 | 14.92 | 22.44 | 28.75 | 61.66 | 71.51 | 81.81 | COc1cc(/C=C/C(=O)N2CCN(C(=O)CCC(N)CN)CC2)ccc1O.Cl.Cl (centres undefined) | 2.05 | Non-Toxic | 
95 | 90 | 84 | 87.39 | 90 |  | 93 | 89 |  | 87 | 81 | 14.24 | 31.34 | 50.28 | 61.98 | 93.72 | 93.82 | 88.48 | Cl.Cl.NCC(N)CCCCNC(=O)c1cc(O)c(O)c(O)c1 (centres undefined) | 2.59 | Non-Toxic | Activity [11]: 80%
59 | 46 | 40 | 1.53 | 46 | 51 |  | 58 | 23 | 38 | 66 | 0.73 | 0 | 0.38 | 0.72 | 5.39 | 16.92 | 41.7 | NCCC(=O)N[C@@H](Cc1cnc[nH]1)C(=O)O [CARNOSINE] |  |  | Activity [11]: 32%
 |  |  |  |  |  |  |  |  |  |  |  |  |  |  |  |  |  | NCCC(=O)N[C@@H](Cc1c[nH]cn1)C(=O)O | 0.08 |  | 
